Experimental data: ChEMBL document CHEMBL1158344, “Synthesis and antinociceptive activities of some pyrazoline derivatives” (Eur J Med Chem, 2009)

Legend:
Mus musculus [1] = experiment: Antinociceptive activity in 5 mg/kg naloxone pretreated Swiss albino mouse assessed as protection against acetic acid-induced writhing at 100 mg/kg, ip administered 30 mins before acetic acid challenge; assay type: functional
Method in brief: (§1)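 Mice, n = 7 per group, received sunflower oil vehicle or compound at 100 mg/kg ip. 30 min later they were given 0.6% acetic acid ip at 10 mL/kg. Abdominal contractions and stretches were counted over 10 min, starting 5 min after the acetic acid. In naloxone groups, naloxone was given 15 min before compound. % protection = [(control mean − treated mean)/control mean] × 100.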

Mus musculus [2] = experiment: Analgesic activity in Swiss albino mouse assessed as analgesia at 100 mg/kg by hot plate method; assay type: functional
Method in brief: (§2)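 Mice, n = 7 per group, were placed one at a time on a hot plate held at 55 ± 1.0 °C. Latency to forepaw licking or to jumping out of the glass beaker was recorded, with a cut-off of 30 s. Latency was read 30 min after compound at 100 mg/kg or sunflower oil vehicle. In naloxone groups, naloxone 5 mg/kg ip was given 15 min before compound. Results are reported as % analgesia, mean ± SEM.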

Mus musculus [3] = experiment: Antinociceptive activity in Swiss albino mouse assessed as protection against acetic acid-induced writhing at 100 mg/kg, ip administered 30 mins before acetic acid challenge; assay type: functional; conditions: route intraperitoneal; method in brief: as §1
Mus musculus [4] = species on record: Mus musculus; experiment: Neurological deficit effect in Swiss albino mouse assessed as effect on motor coordination by measuring fall latency by Rota rod test; conditions: in vivo
Method in brief: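 Mice were trained for three consecutive days on a Rota-Rod at 16 rev/min, and only those staying on longer than 180 s were used. Each mouse was tested on the rod 5 min after the hot plate test, and the latency to fall was recorded.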

Mus musculus [5] = experiment: Analgesic activity in 5 mg/kg naloxone pretreated Swiss albino mouse assessed as analgesia at 100 mg/kg by hot plate method; assay type: functional; method in brief: as §2
Mus musculus [6] = experiment: Toxicity in Swiss albino mouse assessed as mortality at 100 mg/kg; assay type: organism-based; design: dose 100 mg/kg; conditions: in vivo
Mus musculus [7] = experiment: Analgesic activity in Swiss albino mouse assessed as analgesia at 10 mg/kg by hot plate method; assay type: functional
Method in brief: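 Mice (n = 7) were dosed with the test compound in sunflower oil vehicle. Thirty minutes later each mouse was placed on a hot plate at 55 ± 1.0 °C. Latency to forepaw licking or jumping out of the glass beaker was recorded, with a 30 s cut-off. Values are mean ± SEM % analgesia.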

Mus musculus [8] = experiment: Antinociceptive activity in Swiss albino mouse assessed as protection against acetic acid-induced writhing at 10 mg/kg, ip administered 30 mins before acetic acid challenge; assay type: functional; conditions: route intraperitoneal
Method in brief: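 Mice (n = 7) were given the compound i.p. in sunflower oil vehicle, then 0.6% acetic acid i.p. (10 mL/kg) 30 min later. Abdominal contractions and stretches were counted for 10 min, starting 5 min after the acid. % protection = [(control mean − treated mean)/control mean] × 100. Values are mean ± SEM.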

Work on `COc1ccc(C2CC(c3ccccc3)=NN2C(=O)CSc2nc3ccccc3[nH]2)cc1` (stereo not drawn) yielded an Activity (Mus musculus [1]) of 22.32%, an Activity (Mus musculus [2]) of 60.6% and an Activity (Mus musculus [3]) of 97.21%. The Activity (Mus musculus [4]) was “Non-toxic”, the Activity (Mus musculus [5]) was -1.34% and the Activity (Mus musculus [6]) was “Non-toxic”.

`Cc1ccc(C2=NN(C(=O)CSc3nc4ccccc4[nH]3)C(c3ccccc3)C2)cc1C` (stereo not drawn) was tested, and the Activity (Mus musculus [1]) was 19.07%, the Activity (Mus musculus [2]) was 82.5% and the Activity (Mus musculus [3]) was 97.67%. For the same compound, the Activity (Mus musculus [4]) was “Non-toxic”, the Activity (Mus musculus [5]) was -0.58% and the Activity (Mus musculus [6]) was “Non-toxic”.

With `O=C(CSc1nc2ccccc2[nH]1)N1N=C(c2ccccc2)CC1c1ccccc1` (stereo not drawn) the Activity (Mus musculus [1]) was 12.56%, the Activity (Mus musculus [2]) was 61.9% and the Activity (Mus musculus [3]) was 85.13%. For the same compound, the Activity (Mus musculus [4]) was “Non-toxic”, the Activity (Mus musculus [5]) was -1.5% and the Activity (Mus musculus [6]) was “Non-toxic”.

In the case of `Cc1ccc(C2=NN(C(=O)CSc3nc4cc(Cl)ccc4o3)C(c3ccccc3)C2)cc1C` (stereo not drawn), the Activity (Mus musculus [1]) is reported as 21.39%, the Activity (Mus musculus [2]) is reported as 72.6% and the Activity (Mus musculus [3]) is reported as 98.14%. For the same compound, the Activity (Mus musculus [4]) was “Non-toxic”, the Activity (Mus musculus [5]) was -0.97% and the Activity (Mus musculus [6]) was “Non-toxic”.

Compound `O=C(CSc1nc2cc(Cl)ccc2o1)N1N=C(c2ccccc2)CC1c1ccccc1` (stereo not drawn) has an Activity (Mus musculus [1]) of 7.44%, an Activity (Mus musculus [2]) of 59.7% and an Activity (Mus musculus [3]) of 57.72%. For the same compound, the Activity (Mus musculus [4]) was “Non-toxic”, the Activity (Mus musculus [5]) was -1.32% and the Activity (Mus musculus [6]) was “Non-toxic”.

`COc1ccc(C2CC(c3ccccc3)=NN2C(=O)CSc2nc3cc(Cl)ccc3o2)cc1` (stereo not drawn) showed an Activity (Mus musculus [1]) of 5.58%, an Activity (Mus musculus [2]) of 47.7% and an Activity (Mus musculus [3]) of 43.32%. For the same compound, the Activity (Mus musculus [4]) was “Non-toxic”, the Activity (Mus musculus [5]) was -2.95% and the Activity (Mus musculus [6]) was “Non-toxic”.

In the case of `CN1CC[C@]23c4c5ccc(O)c4O[C@H]2[C@@H](O)C=C[C@H]3[C@H]1C5` [MORPHINE], the Activity (Mus musculus [7]) is reported as 92.9% and the Activity (Mus musculus [8]) is reported as 87.45%.
